The nature of data set [1]: Quenching efficiency measurements. The data set is classed as physicochemical. The settings on record: FAP-PP quenched by free BHQ3 in DMSO; slope of linear Stern-Volmer plot. Put shortly: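 Unquenched peptide-photosensitizer (1 μM in DMSO) was mixed with varying concentrations of free BHQ3 quencher. Fluorescence was corrected using absorbance at the excitation and emission wavelengths. Data were fitted to F0/F = 1 + KSV[Q], and KSV was taken from the slope of the Stern-Volmer plot.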

Data set [2] concerns HEK-Vector cells. Description: In vitro photocytotoxicity. Format: cell-based, human. The settings on record: for photocytotoxicity toward HEK-Vector cells in the presence of light: FAP-PPB 8 μM, FAP-PP 4 μM, 2D-FAP-PPB 8 μM, 2 J cm^−2, MTT.
Data set [3] addresses T1, murine FAP (mFAP) (Mus musculus, UniProt P97321).
T1 sequence (P97321 26-761 limits assumed): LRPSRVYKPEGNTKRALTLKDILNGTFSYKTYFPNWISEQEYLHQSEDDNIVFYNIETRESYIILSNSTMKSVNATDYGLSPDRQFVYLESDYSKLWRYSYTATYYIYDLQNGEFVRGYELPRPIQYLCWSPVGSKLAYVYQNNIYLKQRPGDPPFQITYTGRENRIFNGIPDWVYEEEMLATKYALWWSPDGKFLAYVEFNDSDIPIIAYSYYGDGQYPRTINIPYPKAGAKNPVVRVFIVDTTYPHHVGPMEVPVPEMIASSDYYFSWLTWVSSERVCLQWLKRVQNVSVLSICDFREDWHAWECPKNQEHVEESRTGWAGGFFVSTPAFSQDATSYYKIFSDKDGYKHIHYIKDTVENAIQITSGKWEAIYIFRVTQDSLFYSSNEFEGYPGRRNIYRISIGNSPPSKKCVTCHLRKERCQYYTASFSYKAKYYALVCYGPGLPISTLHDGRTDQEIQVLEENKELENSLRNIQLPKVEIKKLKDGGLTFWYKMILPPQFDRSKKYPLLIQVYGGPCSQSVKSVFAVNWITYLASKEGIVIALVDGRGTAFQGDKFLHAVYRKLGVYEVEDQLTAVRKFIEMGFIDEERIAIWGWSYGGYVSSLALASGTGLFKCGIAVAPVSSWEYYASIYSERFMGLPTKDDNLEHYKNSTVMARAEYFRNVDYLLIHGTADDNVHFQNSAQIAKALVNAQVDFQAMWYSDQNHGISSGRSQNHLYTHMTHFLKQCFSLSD
The data set can be described thus: Activation of FAP-PPB by murine FAP in buffer. Format: biochemical. Put shortly:
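In-house expressed, purified murine FAP (2 μg) incubated with probe (1 nmol, predissolved in 2.5 μL DMSO plus 0.5 μL Tween 80, then 1 mL 0.12 M NaCl/0.12 M TRIS, pH 7.37); probe:enzyme about 50:1. Fluorescence followed in real time at 37°C (ex 650 nm, em 675 nm). Cleavage also tracked by HPLC-MS every 30 min until complete.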

The test system of data set [4] is HEK-mFAP and HEK-Vector cells. The data set can be described thus: Flow cytometric studies, HEK-mFAP versus HEK-Vector cells. Format: cell-based, human. The settings on record: 6.25 μM. In outline:
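Transfected HEK293 lines (murine FAP or empty vector) seeded at about 7 × 10^5 cells/well for 2 days, then kept overnight in FBS-free DMEM. Probe diluted in this conditioned medium to 6.25 μM and applied 1, 2, 4, 6 or 24 h at 37°C. Cells were centrifuge-washed three times, fixed in 2% paraformaldehyde for 10 min, and read by flow cytometry (ex 633 nm, em 660–690 nm; 10000 cells). Three independent experiments.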
In general terms: A flow cytometer gives signals particle by particle.

The subject of data set [5] is tumor site. The data set can be described thus: Tumor accumulation after intravenous tail-vein injection. Format: in vivo.
Data set [6] relates to HEK-mFAP cells. Description: In vitro photocytotoxicity. The settings on record: for photocytotoxicity toward HEK-mFAP cells in the presence of light: FAP-PPB 8 μM, FAP-PP 4 μM, 2D-FAP-PPB 8 μM, 2 J cm^−2, MTT. The data set is classed as cell-based, human.
Data set [7] deals with HEK-Vector tumor. The data set can be described thus: Mouse xenograft in vivo imaging and ex vivo validation, HEK-Vector tumor. Also noted: species or system nude mice. In outline: (§1)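 Athymic female nude mice carried 1 × 10^7 FAP-transfected HEK293 cells on the left flank and 1 × 10^7 vector cells on the right, or FAP cells on both flanks. After 3 weeks (tumors 5–10 mm) mice received 4 days of low-fluorescence diet and ketamine/acepromazine anaesthesia. Probe (25 nmol in 30 μL aqueous, 2 μL DMSO, 0.5 μL Tween 80) was injected intratumorally at several sites. Imaging before and at intervals to 24 h used ex 650 nm, em ≥700 nm, 200 ms exposure; signal normalised to exposure time and ROI area.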

In data set [8] the test system is HEK-mFAP cells (FAP+). Description: Confocal microscopic studies, HEK-mFAP cells. Format: cell-based, human. The settings on record: 25 μM, 6 h, 37°C, FBS-free medium. In outline:
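HEK293 stably expressing full-length wild-type murine FAP, grown in DMEM with 10% FBS, 2 mM L-glutamine and G418 200 μg mL−1. Cells seeded at 1.5 × 10^4/well for 2 days, then kept overnight in FBS-free DMEM. Probe was diluted in this conditioned medium to 25 μM and applied 6 h at 37°C, 5% CO2. Cells were fixed in 3% formaldehyde (20 min, dark), DAPI-mounted, and imaged confocally (405 and 633 nm lasers).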

Data set [9] has as its system HT29 tumor (FAP on stromal fibroblasts). The data set can be described thus: HT29 mouse xenograft in vivo imaging and frozen-section microscopy. On the set-up: species or system nude mouse.
For data set [10], the target named is T2, mFAP (Mus musculus, UniProt P97321).
T2 sequence (P97321 26-761 limits assumed): T1 sequence (P97321 26-761 limits assumed)
The data set can be described thus: mFAP activity assay. Format: biochemical, murine. The note with it: 37°C. Put shortly: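 Probe at 0.1, 0.3, 0.5, 0.7, 1, 2 and 6 μM (predissolved in 2.5 μL DMSO plus 0.5 μL Tween 80, then 1 mL 0.12 M NaCl/0.12 M TRIS, pH 7.37) was incubated with murine FAP (2 μg) at 37°C. Fluorescence was read continuously (ex 650, em 675 nm). After 1 h, 10 μg enzyme was added and reading continued 2 h. Triplicates were run. Vmax, Km, kcat and kcat/Km came from nonlinear Michaelis-Menten fits of initial rates (10% substrate depleted).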

Data set [11] deals with HEK-mFAP tumor. The data set can be described thus: Mouse xenograft in vivo imaging and ex vivo validation, HEK-mFAP tumor. On the set-up: species or system nude mice. In outline: as §1
For data set [12], the target named is dipeptidyl peptidase IV (DPPIV) (Homo sapiens, UniProt P27487). Description: Stability of FAP-PPB toward DPPIV. The note with it: FAP-PPB 1 nmol in 1 mL 20mM TRIS pH 7.5, PPB:DPPIV = 228:1, 37 °C.
Sequence of dipeptidyl peptidase IV (DPPIV) (P27487 29-766 limits assumed, species assumed): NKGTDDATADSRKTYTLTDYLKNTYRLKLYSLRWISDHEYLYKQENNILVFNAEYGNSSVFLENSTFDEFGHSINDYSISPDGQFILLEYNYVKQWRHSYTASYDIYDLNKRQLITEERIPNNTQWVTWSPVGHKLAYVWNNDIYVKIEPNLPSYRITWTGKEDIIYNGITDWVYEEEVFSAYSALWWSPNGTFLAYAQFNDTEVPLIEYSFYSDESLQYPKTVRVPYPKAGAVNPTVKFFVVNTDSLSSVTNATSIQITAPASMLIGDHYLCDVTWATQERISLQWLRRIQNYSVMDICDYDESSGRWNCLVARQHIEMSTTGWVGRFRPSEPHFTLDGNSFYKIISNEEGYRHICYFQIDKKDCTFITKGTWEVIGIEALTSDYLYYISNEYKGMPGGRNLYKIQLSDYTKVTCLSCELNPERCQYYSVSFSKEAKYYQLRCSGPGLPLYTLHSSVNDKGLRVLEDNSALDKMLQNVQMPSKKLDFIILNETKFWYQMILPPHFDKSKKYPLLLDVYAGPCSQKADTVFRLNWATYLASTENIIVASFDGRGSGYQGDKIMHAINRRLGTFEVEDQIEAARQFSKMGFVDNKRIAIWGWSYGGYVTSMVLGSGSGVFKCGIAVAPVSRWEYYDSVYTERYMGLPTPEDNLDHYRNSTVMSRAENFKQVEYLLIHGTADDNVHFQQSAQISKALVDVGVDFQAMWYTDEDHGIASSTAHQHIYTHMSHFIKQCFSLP
For data set [13], the system named is HEK-Vector cells (FAP−). The data set can be described thus: Confocal microscopic studies, HEK-Vector cells. The data set is classed as cell-based, human. The settings on record: 25 μM, 6 h, 37°C, FBS-free medium. Put shortly:
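HEK293 stably carrying empty vector, grown in DMEM with 10% FBS, 2 mM L-glutamine and hygromycin B 200 μg mL−1. Cells seeded at 1.5 × 10^4/well for 2 days, then kept overnight in FBS-free DMEM. Probe was diluted in this conditioned medium to 25 μM and applied 6 h at 37°C, 5% CO2. Cells were fixed in 3% formaldehyde (20 min, dark), DAPI-mounted, and imaged confocally (405 and 633 nm lasers).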

In data set [14] the test system is HEK-mFAP cells (FAP+). The data set can be described thus: HPLC-MS of culture media after incubation with HEK-mFAP cells. Format: cell-based, human. The note with it: for cleavage in culture media of HEK-mFAP cells (HPLC-MS): media after incubation for the confocal study, 25 μM, 6 h. In outline: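 Probe-containing FAP-expressing HEK293 culture media were collected after incubation and analysed by HPLC-MS for cleaved probe. One set came from flow cytometry (6.25 μM in FBS-free DMEM, up to 24 h, 37°C). The other came from confocal work (25 μM, 6 h, 37°C).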

The mark [15] stands for this setting: 10 micron frozen sections, 24 h post-injection.
Where [16] appears, read: tumor homogenized, DMSO extract, 24 h post-injection of 25 nmol intra-tumor.

Peptide text beside a SMILES is read from it. * marks the point of attachment. Pyropheophorbide(a) = C=Cc1c(C)c2cc3nc(c4c5[nH]c(cc6nc(cc1[nH]2)C(C)=C6CC)c(C)c5C(=O)C4)[C@@H](CCC(=O)*)[C@@H]3C; X1 = CCN(CC)c1ccc2nc3ccc(N=Nc4ccc(N(C)CCCC(=O)*)cc4)cc3[n+](-c3ccccc3)c2c1

Take Pyro-TSGPNQEQK [FAP-PP]: the “Stern-Volmer quenching constant (KSV)” value in [1] is reported as 5.3 × 10^4 mol^−1dm^3. Moreover, the “photocytotoxicity toward HEK-Vector cells in the presence of light” value in data set [2] is given as “could kill both cell lines”.
With `C=Cc1c(C)c2cc3nc(c4c5[nH]c(cc6nc(cc1[nH]2)C(C)=C6CC)c(C)c5C(=O)C4)[C@@H](CCC(=O)N[C@H](C(=O)N[C@@H](CO)C(=O)NCC(=O)N1CCC[C@H]1C(=O)N[C@@H](CC(N)=O)C(=O)N[C@@H](CCC(N)=O)C(=O)N[C@@H](CCC(=O)O)C(=O)N[C@@H](CCC(N)=O)C(=O)N[C@@H](CCCCNC(=O)CCCN(C)c1ccc(N=Nc2ccc4nc5ccc(N(CC)CC)cc5[n+](-c5ccccc5)c4c2)cc1)C(N)=O)[C@@H](C)O)[C@@H]3C` [FAP-PPB, Pyro-TSGPNQEQK(BHQ3)] ({Pyropheophorbide(a)}-TSGPNQEQK(X1)-NH2; C-terminus assumed), the “time to complete cleavage by mFAP” value in [3] (HPLC-MS every 30 min, PPB:FAP about 50:1, TRIS buffer pH 7.37, 37°C) was 4 h. Moreover, in [3] (TRIS buffer pH 7.37, 37°C, complete fluorescence restoration), the “fluorescence increase on complete cleavage by mFAP” value turned out to be 200 fold. Besides, the “dark toxicity (distribution and shape of cells in flow cytometry)” value in [4] (1 to 24 h, both cell lines, no light) is “does not have dark toxicity to both cell lines”. For the same molecule, the “fluorescence intensity in HEK-mFAP cells compared to HEK-Vector cells” value in data set [4] (flow cytometry, 1 h incubation) was “about 8 fold”. In addition, the “accumulation at the tumor site” value in data set [5] is on record as “no selective accumulation”. The “cytotoxicity toward HEK-mFAP cells in the absence of light” value in [6] (8 μM, 24 h, MTT) is “non-cytotoxic in the absence of light”. In addition, the “cell viability of HEK-mFAP cells with light” value in data set [6] (8 μM, 24 h incubation, 670 nm laser, 130 mW cm^−2, 2 J cm^−2, MTT) was 55%. In data set [6], the “photocytotoxicity toward HEK-mFAP cells in the presence of light” value is given as “significant photocytotoxicity”. In data set [7] (setting [15]), the “Pyro fluorescence in HEK-Vector tumor frozen sections (confocal)” value was “very weak signal”. The “fluorescence signal in HEK-Vector tumor relative to HEK-mFAP tumor” value in data set [7] (24 h post injection, fluorescence intensity per exposure time at tumor site) is listed as “about half”. Moreover, in data set [7] (setting [16]), the “cleavage in HEK-Vector tumor extract (HPLC-MS)” value is reported as “no cleavage was observed”. Further, the “intracellular fluorescence in HEK-mFAP cells (confocal)” value in data set [8] is “bright intracellular fluorescence signal”. Also, the “in vivo fluorescence in HT29 tumor” value in data set [9] (25 nmol intra-tumor injection, left flank) was “strong fluorescence signal was observed immediately and it lasted for 24 h”. In addition, the “Pyro fluorescence in HT29 tumor frozen section (confocal)” value in [9] (after in vivo imaging) was “bright Pyro’s fluorescence signals within both cancer cells and fibroblasts”. For the same molecule, the “cytotoxicity toward HEK-Vector cells in the absence of light” value in data set [2] (8 μM, 24 h, MTT) is reported as “non-cytotoxic in the absence of light”. Further, the “photocytotoxicity toward HEK-Vector cells in the presence of light” value in data set [2] is given as “not in the HEK-Vector cells”. In addition, the “specificity constant (kcat/Km)” value in data set [10] is 29200 M⁻¹ s⁻¹. In data set [11] (25 nmol intra-tumor injection, in vivo fluorescence imaging), the “time to activation of FAP-PPB in tumor” value is recorded as not above 5 min. Besides, in [11] (setting [15]), the “Pyro fluorescence in HEK-mFAP tumor frozen sections (confocal)” value is given as “strong Pyro’s fluorescence signal”. The “HPLC analysis after incubation with DPPIV” value in data set [12] (2 h, HPLC-MS) is “only a single peak corresponding to the intact FAP-PPB”. Moreover, the “fluorescence intensity change on incubation with DPPIV” value in [12] (over 2 h) was “No significant increase in fluorescence intensity”. For the same molecule, the “intracellular fluorescence in HEK-Vector cells (confocal)” value in data set [13] is “minimal fluorescence signal”. The “FAP-PPB cleaved in media after incubation with HEK-mFAP cells” value in [14] (6.25 μM, 24 h incubation, HPLC-MS, data not shown) is “approximately 70%”. Moreover, in data set [14], the “cleavage in culture media of HEK-mFAP cells (HPLC-MS)” value was “two peaks corresponding to fragments Pyro-TSGP and NQEQK-BHQ3 were identified”.
Take Pyro-TSGpnQEQK(BHQ3) [2D-FAP-PPB]: the “photocytotoxicity toward HEK-mFAP cells in the presence of light” value in data set [6] was “essentially non-cytotoxic”. For the same molecule, the “intracellular fluorescence in HEK-mFAP cells (confocal)” value in [8] was “no significant fluorescence”. In addition, the “photocytotoxicity toward HEK-Vector cells in the presence of light” value in data set [2] was “essentially non-cytotoxic”. Further, in data set [11] (setting [16]), the “cleavage in HEK-mFAP tumor extract (HPLC-MS)” value is recorded as “little non-specific cleavages”. The “intracellular fluorescence in HEK-Vector cells (confocal)” value in data set [13] is given as “no significant fluorescence”. Besides, in data set [14], the “cleavage in culture media of HEK-mFAP cells (HPLC-MS)” value was “no cleavage was observed”.

(Values after publication PMC2773291 (Journal of medicinal chemistry, 2009).)
